The values below come from ChEMBL document CHEMBL5150073, “Photocaged DNA-Binding Photosensitizer Enables Photocontrol of Nuclear Entry for Dual-Targeted Photodynamic Therapy” (J Med Chem, 2022).

pKd: −log10 of the molar value. The source made the active and inactive calls. The calls are words filed in the database; no cut-off is given here. A value given as a limit tells only on which side of the number the result lay.

The test system of series [1] is Calf thymus DNA. Briefly: Binding affinity to calf thymus DNA assessed as fold change in fluorescence quenching of 3-bromo-2-(4-carbamimidoylphenyl)-1H-indole-6-carboxamidine. Format: nucleic-acid assay. The conditions noted are these: Bos taurus.
The nature of series [2]: Drug localization in nucleus of human MCF7 cells assessed as increase in cyan fluorescence of 3-bromo-2-(4-carbamimidoylphenyl)-1H-indole-6-carboxamidine excitation at 3 uM incubated for 1 hr in dark by DAPI filter based analysis. The conditions noted are these: mcf7, 1 h. It counts as ADME, subcellular.
Series [3] has as its system MCF7. Briefly: Induction of DNA damage in human MCF7 cells assessed as double strand breaks by measuring pink foci formation in nucleus at 3 uM incubated for 2 hrs followed by irradiation with 8 J/cm^2 UV irradiation for 5 mins by gammaH2A.X antibody/Alexa 488/DAPI staining based fluorescence analysis. It counts as functional, cell-based. The method in brief: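 MCF7 cells treated with compound at 3 μM, then illuminated with 480 nm (15 min, 2.3 J cm⁻²) plus UV (5 min, 8.0 J cm⁻²), or with UV alone. Left 2 h, fixed, stained with Alexa 488-tagged γH2AX antibody and DAPI counterstain. Nuclear foci imaged.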

In series [4] the test system is MCF7. Briefly: Photocytotoxicity against human MCF7 cells assessed as reduction in cell viability incubated for 1 hr followed by washout and irradiation with 8 J/cm^2 UV irradiation for 5 mins and measured after 24 hrs by MTT assay. It counts as functional. Conditions: MCF7, light or radiation study. The essentials: (§1)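 Cells (MCF7, A549, HeLa) incubated 1 h with compound (BB probes 0–32 μM, Br-DAPI 0–64 μM) and washed once. Light arms: 480 nm (15 min, 2.3 J cm⁻²) with or without UV (5 min, 8.0 J cm⁻²), or UV only; dark controls unilluminated. Cells kept overnight in growth medium, then MTT read 24 h post-treatment. CC50 taken relative to untreated cells. n = 3.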
For orientation: Formazan colour is commonly taken as a measure of viable cells.

Series [5] has as its system MCF7. Briefly: Photocytotoxicity against human MCF7 cells assessed as reduction in cell viability incubated for 1 hr under dark condition followed by washout and measured after 24 hrs by MTT assay. It counts as functional. The essentials: as §1
Series [6] deals with MCF7. The series can be described thus: Photocytotoxicity against human MCF7 cells assessed as reduction in cell viability incubated for 1 hr followed by washout and irradiation with 8 J/cm^2 UV irradiation for 5 mins and measured after 24 hrs by MTT assay.
Series [7] relates to Calf thymus DNA. Briefly: Binding affinity to calf thymus DNA assessed as dissociation constant by fluorescence based analysis. It counts as nucleic-acid assay, Bos taurus. The method in brief:
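Fluorescence titration: compound at 20 μM in PBS pH 7.4, calf thymus DNA added in 10 μM steps until emission plateaued (~60 μM). Excitation 345 nm, emission 350–650 nm. KD obtained by fitting a one-site total saturation binding model (nonspecific binding proportional to ligand). Triplicate independent samples.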

Series [8] is described as follows: Drug localization in nucleus of human MCF7 cells assessed as increase in cyan fluorescence at 3 uM incubated for 1 hr by DAPI filter based analysis. It counts as ADME, subcellular. Conditions: mcf7, 1 h.
The nature of series [9]: Drug uptake in human MCF7 cells cultured as […] spheroids assessed as increase in green fluorescence in nuclear background at 10 uM incubated overnight under dark condition by DAPI filter based fluorescence analysis. It counts as ADME, cell-based. The conditions noted are these: mcf7, 10 µM.
Series [10] is described as follows: Stability of compound in human HeLa cells assessed as esterase-mediated 3-bromo-2-(4-carbamimidoylphenyl)-1H-indole-6-carboxamidine release by measuring cyan fluorescence at 2 uM incubated for 1 hr followed by compound washout and further incubated for 1 hr on heated microscopic stage by DAPI filter based fluorescence analysis. Format: ADME, cell-based. The essentials: (§2)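 Cells incubated with compound (2 μM) for 1 h, washed once with PBS, then kept a further 1 h in the dark on a heated microscope stage. Nuclear cyan fluorescence imaged with the DAPI filter set at 0 h and 2 h time points.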

Series [11] is described as follows: Stability of compound in human A549 cells assessed as esterase-mediated 3-bromo-2-(4-carbamimidoylphenyl)-1H-indole-6-carboxamidine release by measuring cyan fluorescence at 2 uM incubated for 1 hr followed by compound washout and further incubated for 1 hr on heated microscopic stage by DAPI filter based fluorescence analysis. It counts as ADME, cell-based. The conditions noted are these: a549, 1 h. The method in brief:
as §2

Series [12] in a line: Aqueous stability of the compound in PBS at pH 7.4 assessed as hydrolysis of carbamate to release 3-bromo-2-(4-carbamimidoylphenyl)-1H-indole-6-carboxamidine at 0.8 uM incubated for 3 hrs by fluorescence based analysis. Format: physicochemical. Conditions: buffer, pH 7.4, 3 h.
Series [13] in a line: Photorelease activity in PBS at pH 7.4 assessed as wintergreen release at 50 uM in presence of CT-DNA illuminated with 3.1 J/cm^2 480 nm illumination for 20 mins by RP-HPLC analysis. Format: functional. The method in brief:
(§3)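 Samples at 50 μM in PBS pH 7.4 were either kept 3 h at 37 °C in the dark or illuminated 20 min at 480 nm (450–495 nm filter, 3.1 J cm⁻²). Analysed by RP-HPLC on a C18 analytical column with absorbance at 345 nm; retention times recorded. n = 2 independent samples.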

Series [14] can be described thus: Photorelease activity in PBS at pH 7.4 assessed as 3-bromo-2-(4-carbamimidoylphenyl)-1H-indole-6-carboxamidine release by measuring increase in fluorescence intensity at 50 uM in presence of CT-DNA incubated for 3 hrs under dark condition by RP-HPLC analysis. Format: functional. The method in brief: as §3
Series [15] relates to MCF7. Briefly: Induction of ROS production in human MCF7 cells at 2 uM incubated for 1 hr in dark followed by irradiation with 480 nm 2.3 J/cm^2 light for 15 mins with 8 J/cm^2 UV irradiation for 5 mins by DCFH2-DA probe based analysis. Format: functional, cell-based. The conditions noted are these: time 80.0 min. The essentials:
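MCF7 cells incubated with compound (2 μM) 1 h in the dark, washed, loaded with 10 μM DCFH2DA for 30 min, washed. DCF green fluorescence imaged after 480 nm illumination (15 min, 2.3 J cm⁻²), then after added 365 nm UV (5 min, 8.0 J cm⁻²). Mean fluorescence intensity quantified.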

A short description of series [16]: Induction of ROS production in PBS at pH 7.4 at 1 uM irradiated with 480 nm 2.3 J/cm^2 light for 15 mins with 2-photon irradiation by DCFH2-DA probe based analysis. It counts as functional.
Series [17] concerns MCF7. Briefly: Photocytotoxicity against human MCF7 cells assessed as reduction in cell viability incubated for 1 hr followed by washout and irradiation with 480 nm 2.3 J/cm^2 light for 15 mins and measured after 24 hrs by MTT assay. It counts as functional. The conditions noted are these: MCF7, light or radiation study. The method in brief: as §1
Series [18] is described as follows: Photorelease ability in PBS at pH 7.4 assessed as 3-bromo-2-(4-carbamimidoylphenyl)-1H-indole-6-carboxamidine release by measuring change in emission spectra at 1 uM incubated in presence of CT-DNA and irradiated with 3.1 J/cm^2 mercury lamp light for 20 mins. It counts as functional.
The subject of series [19] is MCF7. Briefly: Photocytotoxicity against human MCF7 cells assessed as reduction in cell viability incubated for 1 hr followed by washout and irradiation with 480 nm 2.3 J/cm^2 light for 15 mins with 8 J/cm^2 UV irradiation for 5 mins and measured after 24 hrs by MTT assay. The conditions noted are these: MCF7, light or radiation study. Format: functional. The method in brief: as §1

Series [20] deals with MCF7. The series can be described thus: Photorelease activity in human MCF7 cells assessed as 3-bromo-2-(4-carbamimidoylphenyl)-1H-indole-6-carboxamidine release by measuring bright cyan fluorescence in nucleus at 3 uM incubated for 1 hr followed by illumination with 1.6 J/cm^2 for 10 mins by DAPI filter based analysis. Format: ADME, cell-based. The conditions noted are these: mcf7, 1.167 h, time 70 min. The method in brief: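 MCF7 cells given compound (3 μM) for 1 h, washed once with PBS, imaged. DAPI filter set (ex 350–405, em 415–470 nm) used for Br-DAPI cyan signal; EGFP filter set (ex 450–495, em 500–550 nm) used for WinterGreen green signal. Cells imaged dark, then after 480 nm illumination (10 min, 1.6 J cm⁻²).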

Series [21] is described as follows: Photorelease activity in PBS at pH 7.4 assessed as 3-bromo-2-(4-carbamimidoylphenyl)-1H-indole-6-carboxamidine release by measuring time at when peak observed at 50 uM in presence of CT-DNA illuminated with 3.1 J/cm^2 480 nm illumination for 20 mins by RP-HPLC analysis. It counts as functional. The essentials:
as §3

Series [22] can be described thus: Stability of compound in human MCF7 cells assessed as esterase-mediated 3-bromo-2-(4-carbamimidoylphenyl)-1H-indole-6-carboxamidine release by measuring cyan fluorescence at 2 uM incubated for 1 hr followed by compound washout and further incubated for 1 hr on heated microscopic stage by DAPI filter based fluorescence analysis. Format: ADME, cell-based. The conditions noted are these: mcf7, 1 h. The method in brief: as §2

On to `COC(=O)/N=C(/N)c1ccc2c(Br)c(-c3ccc(C(=N)N)cc3)[nH]c2c1`, for which the fold change (FC) in the series on Calf thymus DNA [1] was 4. Also, the Drug uptake result in series [2] is listed as “Active”.

`N=C(N)c1ccc(-c2[nH]c3cc(C(=N)N)ccc3c2Br)cc1`: the outcome in the series on MCF7 [3] and in the series on MCF7 [6] was Active. The values for the CC50 in the series with MCF7 [4] and in the series on MCF7 [5] were 7.6 µM and greater than 64 µM, respectively. Moreover, the pKd – broadly, −log10 of the Kd, conventionally taken in molar units – in the series with Calf thymus DNA [7] was 4.72. The Drug uptake result in [8] and in series [9] was “Active” throughout.

Turning to `CC1=CC(C)=[N+]2C1=C(COC(=O)/N=C(\N)c1ccc(-c3[nH]c4cc(C(=N)N)ccc4c3Br)cc1)c1c(C)cc(C)n1[B-]2(C)C`, the Stability entry in series [10], in [11], in [12] and in series [22] was “Stable” throughout. Further, the results for the CC50 in the series on MCF7 [5], in the series with MCF7 [17] and in the series with MCF7 [19] were greater than 16 µM, 5.8 µM and 0.6 µM, respectively. In the series with Calf thymus DNA [1], the fold change (FC) was 4. For the same compound, the Drug metabolism result is “Metabolite not detected” in series [13], “Metabolite not detected” in series [14], “Metabolite detected” in series [18] and “Metabolite_Detected” in the series on MCF7 [20]. Moreover, the outcome (in the series on MCF7 [15]; in [16]) was Active. Also, in the series with Calf thymus DNA [7], the negative-log Kd (pKd) was 5.00. Also, in [21], the TIME worked out at 0.533 h.
